The subject of test [1] is Human immunodeficiency virus 1. The test is described as follows: Antiviral activity against HIV1 in human PBMC. It is filed as functional, organism-based. Summed up:
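PHA-stimulated (2-3 days) human PBM cells from seronegative donors, infected in bulk 1 h with HIV-1 LAI (100 TCID50/1 × 10⁷ cells, flask; or 200 TCID50/6 × 10⁵ cells/well, 24-well), then added to 10-fold serial compound dilutions in RPMI-1640/16% FBS/IL-2/DEAE-dextran. 5 days, 37 °C, 5% CO₂. Supernatant RT activity by poly(rA)·oligo(dT), ³H-TTP incorporation, 2 h 37 °C; EC50/EC90 by median effect method.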

Another test concerns Vero. The test is described as follows: Cytotoxicity against Vero cells. Particulars: Chlorocebus sabaeus. It is filed as functional, cell-based. The procedure, abridged: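 Log-phase Vero cells seeded at 5 × 10³ cells/well with 10-fold serial compound dilutions, incubated 3 days at 37 °C, 5% CO₂. MTT dye added overnight, formazan solubilized 5 h, absorbance read at 570 nm.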

The subject of a further test is CCRF-CEM. The test is described as follows: Cytotoxicity against human CEM cells. In kind it is functional, cell-based. Summed up: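 Log-phase CEM T-lymphoblastoid cells seeded at 2.5 × 10³ cells/well with 10-fold serial compound dilutions, held 4 days at 37 °C, 5% CO₂. MTT dye added overnight, then stop-solubilization 5 h; absorbance at 570 nm.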
A further test has as its system PBMC. The test is described as follows: Cytotoxicity against human PBMC. It is filed as functional, cell-based. The procedure, abridged: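 Uninfected PHA-stimulated human PBM cells, log phase, 5 × 10⁴ cells/well, exposed to 10-fold serial compound dilutions for 5 days at 37 °C, 5% CO₂. MTT overnight, formazan dissolved 5 h, read at 570 nm.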

Here are results for 16 compounds from ChEMBL document CHEMBL1138188, “Synthesis and anti-HIV activity of D- and L-thietanose nucleosides” (J Med Chem, 2006).

Usually EC50 stands for the midpoint of the concentration-response curve. Read a high EC50 as a need for much substance. One may read the EC90 as the point of the concentration-response curve where the effect stands at 90%. A word on the IC50: it is the point on the concentration scale where inhibition reaches its midpoint. A low value points to higher potency.

`OC[C@H]1[C@H](CO)S[C@@H]1n1cnc2c(O)ncnc21`: in test [1], the EC50 was > 100 µM. The EC90 in test [1] was > 100 µM. Moreover, the IC50 with Vero, in the test on CCRF-CEM and in the test on PBMC was > 100 µM each time.

As to `Nc1nc(O)c2ncn([C@@H]3S[C@H](CO)[C@H]3CO)c2n1`, the EC50 in test [1] is > 100 µM. For the same compound, the EC90 in test [1] was > 100 µM. For the same compound, the IC50 in the test with Vero, in the test with CCRF-CEM and in the test with PBMC was > 100 µM throughout.

In turn, `O=c1ccn([C@@H]2S[C@H](CO)[C@H]2CO)c(=O)[nH]1` displayed an EC50 in test [1] of 6.9 µM. The compound also returned an EC90 in test [1] of 23.1 µM. Besides, the IC50 was > 100 µM in the test with Vero, 4.9 µM with CCRF-CEM and 8.5 µM with PBMC.

Regarding `Cc1cn([C@@H]2S[C@H](CO)[C@H]2CO)c(=O)[nH]c1=O`, the EC50 in test [1] was > 100 µM. Moreover, the EC90 in test [1] is > 100 µM. For the same compound, the IC50 in the test with Vero, with CCRF-CEM and in the test with PBMC was > 100 µM throughout.

On to `Cc1cn([C@H]2S[C@@H](CO)[C@@H]2CO)c(=O)[nH]c1=O`, for which the EC50 in test [1] was > 100 µM. For the same compound, in test [1], the EC90 was > 100 µM. Further, the IC50 in the test with Vero, in the test with CCRF-CEM and in the test on PBMC was > 100 µM in each case.

On to `Nc1ccn([C@H]2S[C@@H](CO)[C@@H]2CO)c(=O)n1`, for which the EC50 in test [1] was found to be 14.1 µM. This compound also displayed an EC90 in test [1] of 47.6 µM. Also, the figures for the IC50 with Vero, in the test on CCRF-CEM and in the test with PBMC were > 100 µM, 45.6 µM and 13.1 µM, respectively.

Turning to `OC[C@H]1[C@H](n2cnc3c(O)ncnc32)S[C@@H]1CO`, the EC50 in test [1] is > 100 µM. Also, the EC90 in test [1] is > 100 µM. The IC50 in the test with Vero, with CCRF-CEM and with PBMC was > 100 µM each time.

In the case of `Nc1nc(O)c2ncn([C@H]3S[C@@H](CO)[C@@H]3CO)c2n1`, in test [1], the EC50 is > 100 µM. Also, the EC90 in test [1] was > 100 µM. Besides, the IC50 with Vero, in the test with CCRF-CEM and in the test on PBMC was > 100 µM throughout.

Take `Nc1nc(=O)n([C@@H]2S[C@H](CO)[C@H]2CO)cc1Br`: the midpoint of the response in test [1], the EC50, lay at 11.5 µM. In test [1], this compound returned an EC90 of 41.9 µM. The IC50 in the test on Vero is > 100 µM; in the test with CCRF-CEM it was 1.8 µM; in the test with PBMC it was > 100 µM.

In the case of `Nc1nc(=O)n([C@@H]2S[C@H](CO)[C@H]2CO)cc1F`, the response in test [1] was half-maximal at 5.8 µM (EC50). The compound also came in with an EC90 in test [1] of 13.9 µM. Further, the 50% inhibitory concentration (IC50) with Vero was > 100 µM; with CCRF-CEM, 19 µM; with PBMC, < 1 µM.

In the case of `Nc1ncnc2c1ncn2[C@H]1S[C@@H](CO)[C@@H]1CO`, the EC50 in test [1] is > 100 µM. The EC90 in test [1] is > 100 µM. Moreover, the IC50 with Vero, in the test with CCRF-CEM and in the test with PBMC was > 100 µM in each case.

Regarding `O=c1ccn([C@H]2S[C@@H](CO)[C@@H]2CO)c(=O)[nH]1`, the concentration for a half-maximal effect (EC50) in test [1] was > 100 µM. Besides, the EC90 in test [1] is > 100 µM. The IC50 in the test with Vero, in the test with CCRF-CEM and in the test with PBMC was > 100 µM in each case.

For `Nc1ccn([C@@H]2S[C@H](CO)[C@H]2CO)c(=O)n1`, the EC50 in test [1] was found to be 1.3 µM. This compound also returned an EC90 in test [1] of 5.3 µM. Also, the IC50 was 54.8 µM with Vero, 4.3 µM in the test on CCRF-CEM and ≤ 1 µM in the test with PBMC.

For the compound `Nc1ncnc2c1ncn2[C@@H]1S[C@H](CO)[C@H]1CO`, the EC50 in test [1] is > 100 µM. In addition, the EC90 in test [1] is > 100 µM. Further, the IC50 with Vero, in the test on CCRF-CEM and in the test on PBMC was > 100 µM throughout.

For `Nc1nc(=O)n([C@@H]2S[C@H](CO)[C@H]2CO)cc1Cl`, the EC50 in test [1] was > 100 µM. Moreover, the EC90 in test [1] was > 100 µM. Besides, the half-inhibitory concentration (IC50) with Vero, with CCRF-CEM and in the test with PBMC was > 100 µM throughout.

In test [1], `Cc1cn([C@H]2C[C@H](N=[N+]=[N-])[C@@H](CO)O2)c(=O)[nH]c1=O` [ZIDOVUDINE] showed an EC90 of 0.01 µM. Also, the IC50 in the test on PBMC is > 100 µM.
